High-throughput results as filed in PubChem BioAssay.
Sampled rows, rich in hits. Any-hit rate of the full collection: about 1.4%.
HIF act: HIF pathway transcriptional activation; U2OS HRE-luciferase reporter, luminescence; normalized: DMSO 0%, desferrioxamine 100%; AID 1910; activation, % at 7.5 µM (by protocol); actives 0.32% (n = 300,000);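 active means mean activation of at least 10% of the iron chelator positive control signal, with at least half of replicates also reaching 10%; inconclusive means mean and replicate majority disagree about reaching 10%; inactive means mean and most replicates under 10%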
T cell modulator: modulates CD8 T cell binding to vesicles; response (vesicle binding), % at 7 µM; 2C CD8+ T cell-vesicle binding, flow cytometry; hits give low values; AID 2052; actives 0.068% (n = 330,000);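 active means response, share of CD8 T cells binding vesicles, and their 90th percentile fluorescence all below set limits, cut at about 80% in these data, passing the limit was not always enough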;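 further: values below 100% mean blocked vesicle binding to the CD8+ T cells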
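Benchmarks: naked versus QL9-loaded vesicles / Assay system: purified 2C TCR transgenic mouse naive CD8+ T cells / Technique: high-throughput flow cytometry with anti-B7-1 and anti-CD8 staining / Timing: Cell–vesicle co-incubation 1.5 h at 37 °C, staining 20 min on ice / Read-out: percent CD8+ FL2 mean versus row control / Probe or stimulus: QL9-loaded Drosophila micro-vesicles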
JMJD2C inh: human JMJD2C demethylase inhibition. GST-JMJD2C(1-420) H3K9me3 demethylation, DELFIA europium. inhibition, % at 2.35 µM. AID 2099. actives 0.069% (n = 330,000). Q9H3R0;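 active means more than half of a compound's replicate wells show inhibition beyond 50%, single wells judged on their own value; inconclusive means some, but no more than half, of replicates pass 50% inhibition; inactive means no replicate passes 50% inhibition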;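 further: signal counts dimethyl H3K9 product captured on neutravidin plate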
Target sequence (Q9H3R0 1-420 limits assumed): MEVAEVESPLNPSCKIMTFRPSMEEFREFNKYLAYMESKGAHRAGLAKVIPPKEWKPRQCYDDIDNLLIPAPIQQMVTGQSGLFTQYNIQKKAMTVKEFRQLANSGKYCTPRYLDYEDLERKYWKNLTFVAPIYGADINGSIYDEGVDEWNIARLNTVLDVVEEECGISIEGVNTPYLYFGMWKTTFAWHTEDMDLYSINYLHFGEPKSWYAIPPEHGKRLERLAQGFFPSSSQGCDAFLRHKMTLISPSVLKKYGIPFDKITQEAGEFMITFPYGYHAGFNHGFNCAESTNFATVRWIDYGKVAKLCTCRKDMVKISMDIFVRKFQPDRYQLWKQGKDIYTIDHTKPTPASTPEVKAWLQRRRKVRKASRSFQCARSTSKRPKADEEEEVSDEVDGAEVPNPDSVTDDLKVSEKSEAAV
Mot1-301 SUMO: inhibitors of SUMOylation pathway: yeast Mot1-301 growth rescue; S. cerevisiae Mot1-301 growth rescue, ATP luminescence, 38.5C; percent above DMSO median, 100 means doubled; growth rescue, % at 18.8 µM; actives 1% (n = 320,000); AID 2716;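 active means every valid replicate shows activation above 250% relative to neutral control wells; inactive means the rest, any valid replicate at or below 250%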
Yeast Mot1 SUMO: inhibits SUMO pathway, affecting Mot1-301 yeast growth; shares compounds with Mot1-301 SUMO; S. cerevisiae Mot1-301 galactose growth, ATP luminescence, 24 h; -100 = growth of slx-deleted rescue strain; growth activity, percent, % at 42 µM; 2,300 tested, under 10 active; AID 493004;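 active means Signal drops as the depositor expects, and the fitted half-maximal dose is no more than ten times the top valid tested dose; inconclusive means Poor fit, or a flat curve whose signal drops by 30% to 70%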;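 further: more negative values mean stronger growth rescue toward the control strain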
A number is an active result; i = inactive; ? = inconclusive; nt = no result given; + = active, no number; ! = a repeat was not active.

SMILES	HIF act	T cell modulator	JMJD2C inh	Mot1-301 SUMO	Yeast Mot1 SUMO
O=C(O)c1c(C(=O)O)c(-c2ccc(F)cc2)n2c1CCC2	i	i	?	499	i
CCC(C)NC(=O)CSc1nnc(-c2cc(-c3ccc(C)cc3)nc3ccccc23)n1N (centres undefined)	i	i	i	971	i
CCOC(=O)Nc1ccc(C(=O)/C=C/c2ccccc2)cc1	i	i	i	i	nt
COc1ccc(C2CC3(CC(C)(C)NC(=S)N3)Oc3cc(O)cc(C)c32)cc1 (centres undefined)	i	i	i	978	i
CC(C)(c1ccccc1)c1ccc(OCCCN2CCNCC2)cc1	i	i	i	i	nt
CCCCCn1c(=O)c(C(=O)OCC)c(O)c2ccccc21	i	i	i	i	nt
NS(=O)(=O)c1ccc(Sc2ccc3ccccc3c2)nc1	i	i	i	i	nt
CC(C)(C)C1c2[nH]c3ccccc3c2CCN1Cc1cccc(OCCO)c1 (centres undefined)	i	i	i	710	i
O=C1CCCN1CCC1CCN(C2CC(=O)N(c3ccc(Cl)cc3)C2=O)CC1 (centres undefined)	i	i	i	503.3	i
Cc1ccc(C(C[N+](=O)[O-])c2c(C)[nH]n(-c3ccccc3)c2=O)cc1 (centres undefined)	i	i	?	401	i
CCC(C)c1ccc(NC(=O)c2c([N+](=O)[O-])cnn2CC)cc1 (centres undefined)	i	i	i	i	nt
COc1ccc(OC)c(-c2cc(C(=O)Nc3c(C)nn(Cc4ccccc4Cl)c3C)no2)c1	i	i	i	571	i
CN(C)CCNC(=O)C(=O)Nc1cc2c3c(c1)CCN3C(=O)CC2	i	i	i	i	nt
COc1ccc(NC(=O)Cn2nnc(C(=O)Nc3ccc(F)c(Cl)c3)c2N)cc1	i	i	i	477	i
O=C(CCNC(=O)c1ccc([N+](=O)[O-])cc1)NC1CCCCCC1	nt	i	i	i	nt
Cc1ccc(-c2csc(NC(=O)c3ccc(C)o3)n2)cc1	i	i	i	i	nt
COc1cc(OC)cc(OC(=O)c2ccc3c(=O)n4c(nc3c2)CCC4)c1	i	i	i	359	i
O=C1CCCN1CC(=O)N1CCCC(N2CCN(c3cccc(Cl)c3)CC2)C1 (centres undefined)	i	i	i	i	nt
Cc1ccnc(NC(=O)c2cccs2)c1	i	i	i	i	nt
COc1cccc(-c2ocnc2C(=O)Nc2ccc3c(c2)CCC3)c1	i	i	i	430	i
COc1ccc(-c2nn(C)c(=O)[nH]2)cc1	i	i	?	i	nt
c1coc(C2OCC3(CO2)COC(c2ccco2)OC3)c1 (centres undefined)	i	i	i	523	i
O=C1C2CC(O)CN2C(=S)N1Cc1ccccc1 (centres undefined)	i	i	i	i	nt
Cc1ccc(S(=O)(=O)N[C@@H](Cc2ccccc2)C(=O)CCl)cc1	nt	i	i	608	i
CC(NC(=O)c1cccs1)c1ccc(Br)cc1 (centres undefined)	i	i	i	800	i
SMILES	HIF act	T cell modulator	JMJD2C inh	Mot1-301 SUMO	Yeast Mot1 SUMO
CC(=O)c1ccc2noc(-c3ccc(F)cc3)c2c1	i	i	i	+	i
CCC(=O)Oc1ccc(C(=O)Nc2ccc([N+](=O)[O-])cc2)cc1	i	i	i	i	nt
CS(=O)(=O)c1ccc2nc(NC(=O)c3ccccc3Cl)sc2c1	i	i	i	i	nt
Cc1cccc(N2CN=c3s/c(=C\c4ccccn4)c(=O)n3C2)c1	i	i	i	441.1	i
COCCCNS(=O)(=O)c1ccc(Oc2ncc(C(F)(F)F)cc2Cl)cc1	i	i	i	+	i
O=C(Nc1ccccn1)c1cccs1	i	i	i	i	nt
COc1cc(/C=N/NC(=S)NCc2ccco2)cc(OC)c1OC	i	i	i	498.2	i
O=C1CN(C(=O)c2ccccc2F)C(c2ccc(F)cc2)c2cc(Br)ccc2N1 (centres undefined)	i	i	i	i	nt
CC(=O)Cc1nsc(NC(=O)c2ccc(-c3cccc(C(F)(F)F)c3)o2)n1	i	i	i	i	nt
O=C(CSc1nc(-c2ccccc2)nc2ccc(F)cc12)Nc1cccc(C(=O)O)c1	i	i	i	534.6	i
Nc1ccc(NC(=O)c2ccco2)c(Cl)c1	i	i	i	439.5	i
O=C(c1ccc(-c2cc(O)c3ncccc3c2)cc1)N1CCNCC1	nt	i	nt	i	nt
O=C(CCNC(=O)c1ccc(Br)cc1)NCc1ccccc1F	i	i	i	812	i
CN1C(C(=O)Nc2ccccn2)=C(O)c2sccc2S1(=O)=O	i	i	i	981.8!	i
O=C(COC(=O)c1ccc(OC(F)F)cc1)NCc1cccs1	nt	i	i	i	nt
CS(=O)(=O)N1CCC(Oc2ccccc2C(=O)N2CCNC(=O)C2)CC1	i	i	i	401	i
Cn1c(=O)c(=O)n(C)c2cc(S(=O)(=O)N3CCCC3C(=O)NCc3cccnc3)ccc21 (centres undefined)	i	i	i	i	nt
COc1ccc([N+](=O)[O-])cc1NC(=O)C(C)Sc1ccccc1 (centres undefined)	i	i	i	i	nt
C/C(=N/OCO/N=C(\C)c1ccccc1)c1ccccc1	i	i	i	640	i
CCOc1ccccc1CN1CCN(Cc2ccon2)CC1CCO (centres undefined)	i	i	i	817	i
CCC(=O)N1CCc2cc(S(=O)(=O)CCC(=O)Nc3cccc(C)n3)ccc21	i	i	i	+	i
Cc1cccc(/C=N/NC(=O)NC23CC4CC(CC(C4)C2)C3)n1	i	i	i	i	nt
COc1cc(C(=O)COC(=O)c2cc([N+](=O)[O-])ccc2N2CCOCC2)ccc1OC(F)F	i	i	i	662	i
CC(C)[C@H](NC(=O)C1(c2ccccc2)CCN(C(=O)OC(C)(C)C)CC1)C(=O)O	i	i	i	606.9	i
CCSc1nnc(NS(=O)(=O)c2ccc(OC)cc2)s1	i	i	i	i	nt
SMILES	HIF act	T cell modulator	JMJD2C inh	Mot1-301 SUMO	Yeast Mot1 SUMO
CCOc1ccc(NC(=O)CSc2nnc(-c3ccco3)n2C)cc1	i	i	i	i	nt
CCN(CC)CCn1c(=S)[nH]c2cc3c(cc2c1=O)OCO3	i	i	i	i	nt
Cc1ccc(C)c(NC(=O)COC(=O)c2ccc3c(c2)OCO3)c1	i	i	i	975	i
Cc1cc(C)cc(C(=O)N2CCC3(CC2)NCCc2[nH]cnc23)c1	i	i	i	396	i
CCc1nn(C)c(N)c1C	i	i	i	391.7	i
CCn1c(SCC(N)=O)nnc1-c1cc2c(C)nn(-c3ccccc3)c2s1	i	nt	i	+	i
